Data reported in ChEMBL document CHEMBL2062525, “Substituted 3-(5-imidazo[2,1-b]thiazolylmethylene)-2-indolinones and analogues: synthesis, cytotoxic activity, and study of the mechanism of action” (J Med Chem, 2012).
Structures can show the parent of a compound that is named as a salt.

How the values were obtained:
[1] = Cytotoxicity against human leukemia cells after 48 hrs; assay type: functional; settings: Leukemia cell
In short: (§1)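 NCI 60-cell panel (subpanels include leukemia and prostate). […] Percent growth relative to untreated control; some repeats averaged over two experiments.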

NSCLC = test: Cytotoxicity against human NSCLC cells after 48 hrs; assay type: functional
In short: (§2)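 NCI 60-cell panel subpanel lines; compounds first screened at a single 10−5 M, then those passing threshold tested in five-concentration assay over 10−9 to 10−4 M (some to 10−3 M), 48 h exposure. Growth relative to untreated control measured as cell protein; GI50, TGI and LC50 derived; some values are means of two experiments.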

[2] = Cytotoxicity against human COLON cells after 48 hrs; assay type: functional; in short: as §2
[3] = Cytotoxicity against human CNS cancer cells after 48 hrs; assay type: functional; settings: Cancer cell lines; in short: as §2
[4] = Cytotoxicity against human melanoma cells after 48 hrs; assay type: functional; settings: Melanoma cell; for CC50: read-out: LC50 (the source's name); in short: as §2
[5] = Cytotoxicity against human ovarian cancer cells after 48 hrs; assay type: functional; settings: Cancer cell lines; in short: as §2
[6] = Cytotoxicity against human renal cancer cells after 48 hrs; assay type: functional; settings: Cancer cell lines; for CC50: read-out: LC50 (the source's name); in short: as §2
[7] = Cytotoxicity against human prostate cancer cells after 48 hrs; assay type: functional; settings: Cancer cell lines; in short: as §1
[8] = Cytotoxicity against human breast cancer cells after 48 hrs; assay type: functional; settings: Cancer cell lines; in short: as §2
[9] = Inhibition of bovine brain tubulin assembly after 20 mins; parameters: species or system Bos taurus
Bos taurus = species on record: Bos taurus; test: Displacement of [3H]colchicine from bovine brain tubulin at 5 uM after 10 mins

| SMILES | GI50 [1] [µM] | GI50 (NSCLC) [µM] | TGI (NSCLC) [µM] | GI50 [2] [µM] | GI50 [3] [µM] | TGI [3] [µM] | GI50 [4] [µM] | GI50 [5] [µM] | TGI [5] [µM] | GI50 [6] [µM] | GI50 [7] [µM] | GI50 [8] [µM] | TGI [8] [µM] | TGI [2] [µM] | TGI [1] [µM] | LC50 [3] [µM] | TGI [4] [µM] | TGI [6] [µM] | LC50 [8] [µM] | TGI [7] [µM] | further results |
| --- | --- | --- | --- | --- | --- | --- | --- | --- | --- | --- | --- | --- | --- | --- | --- | --- | --- | --- | --- | --- | --- |
| Cc1ccc(-c2nc3sc(C)cn3c2/C=C2/C(=O)Nc3cc(C)c(O)cc32)cc1 | 52.5 | 18.6 | 72.4 | 60.3 | 11.8 | 91.2 | 33.9 | 10.5 | 63.1 | 18.2 | 21.4 | 12.6 | 63.1 | – | – | – | – | – | – | – | – |
| CC[C@]1(O)C[C@H]2CN(CCc3c([nH]c4ccccc34)[C@@](C(=O)OC)(c3cc4c(cc3OC)N(C=O)[C@H]3[C@@](O)(C(=O)OC)[C@H](OC(C)=O)[C@]5(CC)C=CCN6CC[C@]43[C@@H]65)C2)C1 [VINCRISTINE SULFATE] | 0.1 | 0.25 | – | 0.1 | 0.13 | – | 0.16 | 0.32 | – | 0.32 | 0.13 | 0.32 | – | 3.98 | – | – | – | – | – | – | – |
| COc1nc2sccn2c1/C=C1/C(=O)Nc2cccc(Cl)c21 | 2.19 | 7.08 | 70.8 | 3.72 | 6.31 | 32.4 | 4.9 | 4.68 | 43.6 | 7.08 | 13.2 | 3.24 | 50.1 | 91.2 | 64.6 | 87.1 | 60.3 | 49 | 93.3 | – | LC50 (concentration killing 50% of starting cells) [5]: 97.7 µM; CC50 [6]: 89.1 µM |
| COc1cc(-c2nc3sc(C)cn3c2/C=C2/C(=O)Nc3ccccc32)c(Br)c(OC)c1OC | 36.3 | 32.4 | 89.1 | 26.3 | 23.4 | 55 | 29.5 | 39.8 | 85.1 | 30.9 | 30.2 | 19.1 | 63.1 | 75.9 | – | – | 85.1 | 75.9 | – | 85.1 | – |
| COc1nc2sccn2c1/C=C1/C(=O)Nc2ccccc21 | 0.5 | 0.43 | 51.3 | 0.29 | 0.25 | 7.94 | 0.47 | 0.44 | 20.4 | 0.54 | 0.55 | 0.28 | 13.2 | 13.8 | 21.4 | 50.1 | 40.7 | 38.9 | 91.2 | 29.5 | LC50 (concentration killing 50% of cells) [1]: 60.3 µM; LC50 (NSCLC): 93.3 µM; LC50 (concentration giving 50% net cell kill) [2]: 89.1 µM; CC50 [4]: 95.5 µM; IC50 [9]: 3.7 µM; inhibition (Bos taurus): 48% |
| Cc1nn2c(/C=C3/C(=O)Nc4c3ccc3ccccc43)c(C)nc2s1 | 0.17 | 0.87 | 15.5 | 0.35 | 0.39 | – | 0.68 | 0.91 | 11.8 | 0.83 | 0.38 | 0.3 | 6.31 | 6.61 | 3.31 | 46.8 | 17 | 10.5 | 75.9 | 5.13 | LC50 (concentration killing 50% of cells) [1]: 66.1 µM; LC50 (NSCLC): 74.1 µM; LC50 (concentration giving 50% net cell kill) [2]: 49 µM; CC50 [4]: 70.8 µM; LC50 (concentration killing 50% of starting cells) [5]: 56.2 µM; CC50 [6]: 56.2 µM; LC50 (concentration killing 50% of cells) [7]: 15.1 µM; IC50 [9]: 16 µM; inhibition (Bos taurus): 45% |
| Cc1nn2c(/C=C3/C(=O)Nc4ccc(F)cc43)c(-c3ccc(Cl)cc3)nc2s1 | 25.1 | 60.3 | – | 38 | 20.4 | 79.4 | 66.1 | 21.9 | – | 26.3 | – | 36.3 | 95.5 | – | – | – | – | 72.4 | – | – | – |
| COc1nc2sccn2c1/C=C1/C(=O)N(C)c2ccccc21 | 3.89 | 7.94 | 95.5 | 2.24 | 11 | 77.6 | 8.71 | 6.46 | – | 15.8 | 21.4 | 2.19 | 60.3 | 60.3 | 43.6 | – | 77.6 | 85.1 | – | – | – |
| Cc1nn2c(/C=C3/C(=O)Nc4ccc(F)cc43)c(C)nc2s1 | 2.34 | 19.5 | – | 4.17 | 20.9 | 87.1 | 26.9 | 33.9 | – | 26.9 | – | 6.31 | 57.5 | – | – | – | – | – | – | – | – |
